From the array DNA melting data of Ke et al. (doi:10.1101/2024.01.08.574731)

Columns and labels:
[1] = folding enthalpy; higher = less favourable; fluorescence melt of hairpins on a sequencing array, two-state fit; settings: sodium 0.088 M
How it was run: (§1)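 Hairpins were imaged by Cy3 fluorescence on a sequenced MiSeq flow cell with annealed Cy3 and quencher oligos, in 50 mM Na-HEPES pH 8.0, 25 mM NaCl, in 2.5 °C steps up to 60 °C. Bootstrapped two-state fits of normalised signals gave melting temperature and folding enthalpy. Four replicates were combined by inverse variance, and fitted temperatures were raised by 9.35 °C to match UV melts.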

[2] = melting temperature; fluorescence melt of hairpins on a sequencing array, two-state fit, raised by 9.35 °C to match UV melts; settings: sodium 0.088 M
How it was run: as §1

Sequence	folding enthalpy [1] [kcal/mol]	Tm [2] [°C]
GCCCTGGGAAACCAGAGC ((.((((....)))).))	-28.7	45.5
GCCCTGGGAAACTAGGGC (((((.(....).)))))	-44.5	55.3
GCCCTTGCGAAAGCAGGC (((..(((....))))))	-14.7	43.8
GCCCTTGGAAACAAAGGC (((.(((....))).)))	-28.2	35.3
GCCCTTTCGAAAGAAGGC (((..(((....))))))	-33.3	37.6
GCCGAACGAAAGTTTGGC (((.(((....))).)))	-35.2	66
GCCGACCGAAAGGTGGGC (((.(((....))).)))	-34.4	67.4
GCCGACGAAAGTCCGGGC ((((((....)))..)))	-24.4	53
GCCGACGAAAGTCGAGGC ((((((....)))..)))	-16.5	59.5
GCCGACGAAAGTCTCGGC ((((((....)))..)))	-37.1	52
GCCGACGGAAACACCGGC ((((..(....)..))))	-20.4	43.9
GCCGAGCCGAAAGGCGGC (((..(((....))))))	-12.7	68.7
GCCGAGCGAAAGCATGGC (((..((....))..)))	-28.1	64
GCCGAGCGAAAGCCAGGC (((..((....))..)))	-24	62.7
GCCGAGCGAAAGCTCCGC ((.((((....)))).))	-18	55.7
GCCGAGCGAAAGCTGTGC ((..(((....)))..))	-15.2	41.2
GCCGATGGAAACATCAGC ((.((((....)))).))	-24.5	41.5
GCCGATGGAAACGTCGGC (((((.(....).)))))	-44.9	62.7
GCCGCAGGAAACTGCGAC (.(((((....))))).)	-13.1	48.8
GCCGCCCCGAAAGGGGGC (((..(((....))))))	-6.87	67.5
GCCGCCGAAAGGCGCGGC ((((((....)))..)))	-11.2	69.3
GCCGCCGAAAGGCTGGGC ((((((....)))..)))	-20.4	64.8
GCCGCGCGAAAGCGATGC ((..(((....)))..))	-15.2	45.3

Sequence	folding enthalpy [1] [kcal/mol]	Tm [2] [°C]
GCCGCGCGAAAGCGCCGC ((.((((....)))).))	-16.6	59.7
GCCGCGCGAAAGCTCTGC ((.(.((....)).).))	-10.9	30.7
GCCGGAGGAAACCCCAGC ((.((.(....).)).))	-6.86	16.8
GCCGGAGGAAACCCCGAC (.(((.(....).))).)	-6.74	30.2
GCCGGCGAAAGCCTGGC ((((((....))).)))	-24.8	68.8
GCCGGCGGAAACACCGGC (((((.(....).)))))	-44.1	66.8
GCCGGGCGAAAGCCACGC ((..(((....)))..))	-12.7	50
GCCGGGCGAAAGCCATGC ((..(((....)))..))	-14.4	42.4
GCCGGGGCGAAAGCCGGC (((..(((....))))))	-20	69
GCCGGTCGAAAGACGGC (((.(((....))))))	-30.1	67.6
GCCGGTCGAAAGACTGGC (((.(((....))).)))	-32	68.3
GCCGGTGGAAACATCGGC ((((.((....)).))))	-45.8	58.9
GCCGGTGGAAACGCTGGC (((.(.(....).).)))	-40.9	50.8
GCCGGTTCGAAAGAAGGC (((..(((....))))))	-22.8	38.8
GCCGTACGAAAGTAGGGC (((.(((....))).)))	-40.8	60.1
GCCGTACGAAAGTATGGC (((.(((....))).)))	-42.8	61.4
GCCGTATCGAAAGATGGC (((..(((....))))))	-9.59	47.4
GCCGTCCGAAAGGAAGGC (((.(((....))).)))	-36.4	67
GCCGTCGAAAGACACGGC ((((((....)))..)))	-27.5	54.6
GCCGTCGAAAGACGCGGC ((((((....)))..)))	-15	61.3
GCCGTGCGAAAGCAATGC ((..(((....)))..))	-11.2	39.2
GCCGTGCGAAAGCAGAGC ((..(((....)))..))	-13.5	51.9
GCCGTGCGAAAGCAGGC (((.(((....))))))	-23.7	68.2

Sequence	folding enthalpy [1] [kcal/mol]	Tm [2] [°C]
GCCGTGCGAAAGCCCAGC ((.(.((....)).).))	-10.3	29.4
GCCGTGCGAAAGCCCTGC ((.(.((....)).).))	-9.62	30.3
GCCGTGCGAAAGCCGGGC (((..((....))..)))	-15.1	65.3
GCCGTGCGAAAGCGCCGC ((.(.((....)).).))	-14.4	50
GCCGTGGGAAACCGTGGC (((..((....))..)))	-28.2	47.4
GCCGTTGGAAACAACAGC ((.((((....)))).))	-18.7	41.6
GCCTAACGAAAGTTTGGC (((.(((....))).)))	-50.4	54.2
GCCTAAGAAATTAGGC ((((((....))))))	-28.8	52.5
GCCTAAGGAAACTTAGAC (.(((((....))))).)	-19.8	27.8
GCCTACACGAAAGTGGGC (((..(((....))))))	-22.2	50.5
GCCTACCGAAAGGTGGC (((.(((....))))))	-25.4	57
GCCTACCGAAAGGTGGGC (((.(((....))).)))	-38.6	69.1
GCCTACGAAAGTAGTGGC ((((((....)))..)))	-24.3	48.4
GCCTACGAAAGTATGGGC ((((((....)))..)))	-34.8	46.5
GCCTACGGAAACGCAGGC ((((.((....)).))))	-27.6	52.6
GCCTAGCGAAAGCGAAGC ((.(.((....)).).))	-16.1	41.9
GCCTAGCGAAAGCGACGC ((.(.((....)).).))	-15.3	47.8
GCCTAGCGAAAGCTCAGC ((..(((....)))..))	-14.6	34.7
GCCTAGCGAAAGCTGAGC ((..(((....)))..))	-10.7	48.8
GCCTAGCGAAAGCTGCGC ((..(((....)))..))	-17.6	49.6
GCCTAGCGAAAGCTGTGC ((..(((....)))..))	-13	41.2
GCCTAGGGAAACCTGGGC (((.(((....))).)))	-38.3	55.1
GCCTATACGAAAGTAGGC (((..(((....))))))	-28.6	48.3

Sequence	folding enthalpy [1] [kcal/mol]	Tm [2] [°C]
GCCTATGGAAACACAGGC ((((.((....)).))))	-31.7	40
GCCTATGGAAACATGGGC (((.(((....))).)))	-46.6	51.7
GCCTCCGAAAGGATAGGC ((((((....)))..)))	-37.1	53.2
GCCTCCGCGAAAGCGGGC (((..(((....))))))	-5.39	52.2
GCCTCGCGAAAGCACGGC (((..((....))..)))	-22.5	54.1
GCCTCGCGAAAGCCGGGC (((..((....))..)))	-22.5	55.8
GCCTCGCGAAAGCGCGGC (((.(((....))).)))	-40.8	61.3
GCCTCGCGAAAGCGCTGC ((..(((....)))..))	-10.4	38.5
GCCTCGCGAAAGCTATGC ((.(.((....)).).))	-4.77	15.9
GCCTCGGGAAACTGAGGC (((((.(....).)))))	-37.1	59.4
GCCTCGTCGAAAGACGGC (((..(((....))))))	-8.04	49.6
GCCTCTCGAAAGAGCGGC (((.(((....))).)))	-37	53.4
GCCTCTGGAAACGGAGGC (((((.(....).)))))	-40.7	57.5
GCCTGACGAAAGTCGGC (((.(((....))))))	-23.2	63.1
GCCTGAGGAAACTCAAGC ((.((((....)))).))	-21.6	35.1
GCCTGCGAAAGCAAGGGC ((((((....)))..)))	-18.7	61.3
GCCTGCGAAAGCAGTGGC ((((((....)))..)))	-14.8	57.1
GCCTGCGGAAACACAGGC (((((.(....).)))))	-40.8	52.4
GCCTGCGGAAACGCAAGC ((.((((....)))).))	-18.5	48
GCCTGCGGAAACGTAGGC ((((.((....)).))))	-28	58
GCCTGGCGAAAGCCAAGC ((.((((....)))).))	-17.5	57.7
